The values that follow come from ChEMBL document CHEMBL2440039, “Synthesis and pharmacological evaluation of novel N-aryl-3,4-dihydro-1'H-spiro[chromene-2,4'-piperidine]-1'-carboxamides as TRPM8 antagonists” (Bioorg Med Chem, 2013).

The structures appear in SMILES notation.

Series [1] relates to Rattus norvegicus. In words: Drug uptake in Sprague-Dawley rat at 10 mg/kg, po up to 8 hrs. It is filed as ADME, organism-based. Further details: dose 10 mg/kg, route oral; call rule not given here. The settings on record: in vivo. Put shortly: (§1)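 Male SD rats (180–220 g, n=3), fasted overnight, single oral gavage dose as suspension in 1% Tween 80 / 0.5% w/v methyl cellulose in water. Blood (K2EDTA) drawn 0.5–24 h post dose. Plasma taken by liquid–liquid extraction with internal standard and measured by achiral LC/MS/MS. Values given as mean ± SD.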

Series [2] is described as follows: Tmax in Sprague-Dawley rat at 10 mg/kg, po. In kind it is ADME, organism-based. Further details: dose 10 mg/kg, route oral. The note with it: in vivo. Put shortly:
as §1

For series [3], the system named is Mus musculus. The series can be described thus: Inhibition of oxaliplatin-induced peripheral neuropathic pain in acetone spray-induced cold allodynia C57/BL6 mouse model assessed as inhibition of nocifensive paw licking behavior at 30 mg/kg, po. It is filed as functional. A digest of the protocol: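 Male C57/BL6 mice (20–30 g) received oxaliplatin (3 mg/kg ip, in 5% glucose, 10 ml/kg) and were tested for cold allodynia 3 days later. Compound was dosed po 30 min before acetone spray, with 0.5% MC as vehicle. Nocifensive paw licking/flicking was scored. Analysis was one-way ANOVA with Bonferroni versus vehicle.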

In series [4] the test system is Mus musculus. The series can be described thus: Inhibition of oxaliplatin-induced peripheral neuropathic pain in po dosed acetone spray-induced cold allodynia C57/BL6 mouse model assessed as inhibition of nocifensive paw licking behavior. In kind it is functional, organism-based. Put shortly: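 Male C57/BL6 mice (20–30 g) given oxaliplatin 3 mg/kg ip in 5% glucose and tested for cold allodynia 3 days later. Compound given po (3, 10, 30 mg/kg) 30 min before acetone spray, vehicle 0.5% MC. Nocifensive paw licking recorded. One-way ANOVA with Bonferroni test.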

The subject of series [5] is Rattus norvegicus. The series can be described thus: Inhibition of acetone spray-induced cold allodynia in Sprague-Dawley rat chronic constriction injury model at 10 mg/kg, po after 3 hrs. It is filed as functional. Put shortly: (§2)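 Male SD rats (160–200 g) with sciatic nerve chronic constriction injury under ketamine/xylazine, tested 7 days later at 21 ± 0.5 °C. Oral dose, vehicle 0.5% MC. Acetone 100 µl sprayed on ipsilateral paw, repeated 3–5 times at 5 min intervals. Flinches and licking counted over 2 min at 0, 0.5, 1, 2 and 3 h, scored clinically.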

Series [6] deals with Rattus norvegicus. In words: Inhibition of acetone spray-induced cold allodynia in Sprague-Dawley rat chronic constriction injury model at 10 mg/kg, po after 2 hrs. In kind it is functional. A digest of the protocol: as §2
For series [7], the system named is Rattus norvegicus. In words: Inhibition of acetone spray-induced cold allodynia in Sprague-Dawley rat chronic constriction injury model at 10 mg/kg, po after 1 hr. In kind it is functional. A digest of the protocol:
as §2

Series [8] concerns Rattus norvegicus. The series can be described thus: Inhibition of acetone spray-induced cold allodynia in Sprague-Dawley rat chronic constriction injury model at 10 mg/kg, po after 0.5 hrs. In kind it is functional. A digest of the protocol: as §2
For series [9], the target named is Transient receptor potential cation channel subfamily M member 8 (Rattus norvegicus, UniProt Q8R455). In words: Antagonist activity at rat TRPM8 by 45Ca2+ uptake assay.
Sequence of Transient receptor potential cation channel subfamily M member 8 (Rattus norvegicus, UniProt Q8R455) (Q8R455 whole entry): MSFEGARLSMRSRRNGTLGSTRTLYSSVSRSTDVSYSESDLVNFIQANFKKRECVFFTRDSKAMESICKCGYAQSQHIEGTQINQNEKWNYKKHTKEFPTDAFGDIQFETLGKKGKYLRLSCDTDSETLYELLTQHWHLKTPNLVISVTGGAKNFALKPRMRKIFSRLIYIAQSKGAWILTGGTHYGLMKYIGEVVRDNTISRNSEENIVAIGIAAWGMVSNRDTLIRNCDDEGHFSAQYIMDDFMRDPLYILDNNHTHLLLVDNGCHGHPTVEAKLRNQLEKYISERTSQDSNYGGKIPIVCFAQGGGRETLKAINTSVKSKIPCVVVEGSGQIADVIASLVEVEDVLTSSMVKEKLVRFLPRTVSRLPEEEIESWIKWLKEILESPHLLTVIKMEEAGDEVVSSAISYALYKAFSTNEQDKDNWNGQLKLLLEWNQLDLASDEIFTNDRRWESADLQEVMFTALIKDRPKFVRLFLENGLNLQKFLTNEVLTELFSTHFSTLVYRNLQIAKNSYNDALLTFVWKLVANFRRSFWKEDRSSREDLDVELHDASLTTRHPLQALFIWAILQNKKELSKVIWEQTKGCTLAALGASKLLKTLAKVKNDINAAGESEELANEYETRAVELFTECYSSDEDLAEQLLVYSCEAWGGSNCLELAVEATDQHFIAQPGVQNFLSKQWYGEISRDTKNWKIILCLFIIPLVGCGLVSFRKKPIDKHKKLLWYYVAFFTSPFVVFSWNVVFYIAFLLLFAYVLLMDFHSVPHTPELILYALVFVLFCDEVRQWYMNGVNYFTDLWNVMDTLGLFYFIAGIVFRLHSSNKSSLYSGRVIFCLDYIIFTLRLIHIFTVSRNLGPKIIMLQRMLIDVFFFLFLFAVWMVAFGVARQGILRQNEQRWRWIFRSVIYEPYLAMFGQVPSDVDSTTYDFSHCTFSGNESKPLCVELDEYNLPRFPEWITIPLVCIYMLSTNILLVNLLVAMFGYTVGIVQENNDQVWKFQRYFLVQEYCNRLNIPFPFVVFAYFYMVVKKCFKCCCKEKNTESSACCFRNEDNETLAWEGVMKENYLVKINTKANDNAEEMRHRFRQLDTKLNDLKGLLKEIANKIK
In series [10] the test system is Rattus norvegicus. The series can be described thus: AUC (0 to t) in Sprague-Dawley rat at 10 mg/kg, po. It is filed as ADME, organism-based, Plasma. Further details: dose 10 mg/kg, route oral. The settings on record: in vivo. A digest of the protocol: as §1
Series [11] is described as follows: Cmax in Sprague-Dawley rat at 10 mg/kg, po. The note with it: in vivo. Further details: dose 10 mg/kg, route oral. It is filed as ADME, organism-based. Put shortly: as §1
Series [12] is described as follows: Metabolic stability in human liver microsomes assessed as compound remaining at 1 uM after 60 mins by LC/MS/MS analysis. In kind it is ADME, Microsome. The note with it: read-out: Stability. A digest of the protocol:
(§3)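 Liver microsomes (1.0 mg/mL protein) from male CD1 mouse, Wistar rat, Beagle dog, Cynomolgus monkey, or pooled human. Test item 1.0 µM in KH2PO4 buffer pH 7.4 with 2.0 mM NADPH (final) at 37 °C for 60 min, stopped with TBME. Extract read by LC/MS/MS as area ratio to internal standard. Percent remaining is 60 min relative to 0 min.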
For orientation: Liver microsomes are vesicles of endoplasmic reticulum, rich in cytochrome P450 enzymes.

A short description of series [13]: Metabolic stability in cynomolgus monkey liver microsomes assessed as compound remaining at 1 uM after 60 mins by LC/MS/MS analysis. The note with it: read-out: Stability. In kind it is ADME, Macaca fascicularis, Microsome. Put shortly:
as §3

The nature of series [14]: Metabolic stability in Beagle dog liver microsomes assessed as compound remaining at 1 uM after 60 mins by LC/MS/MS analysis. It is filed as ADME, Canis lupus familiaris, Microsome. The note with it: read-out: Stability. Put shortly: as §3
Series [15] can be described thus: Metabolic stability in Wistar rat liver microsomes assessed as compound remaining at 1 uM after 60 mins by LC/MS/MS analysis. In kind it is ADME, Microsome. The settings on record: read-out: Stability. A digest of the protocol: as §3
Series [16] in a line: Metabolic stability in CD-1 mouse liver microsomes assessed as compound remaining at 1 uM after 60 mins by LC/MS/MS analysis. The settings on record: read-out: Stability. It is filed as ADME, Microsome. A digest of the protocol: as §3
Series [17] deals with Transient receptor potential cation channel subfamily A member 1 (Homo sapiens) (UniProt O75762). The series can be described thus: Antagonist activity at human TRPA1 expressed in CHO cells assessed as inhibition of allyl isothiocyanate-induced 45Ca2+ uptake at 1 uM incubated for 10 mins prior to allyl isothiocyanate-challenge measured after 2 to 5 mins by liquid scintillation counting analysis. In kind it is cell-based. A digest of the protocol:
(§4)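 CHO cells stably expressing human TRPA1, TRPV1, TRPV3 or TRPV4. Temperature 30 °C for TRPV1, 32 °C for TRPV3, 25 °C for TRPV4 and TRPA1. Compound preincubated 10 min, then 45Ca2+ (5 µCi/mL final) and agonist added. Wash after 2–5 min, lyse, scintillation count. TRPV1 IC50 from six-point curves in at least two experiments. TRPA1, TRPV3 and TRPV4 run in duplicate as % inhibition at 1.0 µM.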

Series [18] addresses Transient receptor potential cation channel subfamily V member 4 (Homo sapiens) (UniProt Q9HBA0). In words: Antagonist activity at human TRPV4 expressed in CHO cells assessed as inhibition of 4alphaPDD-induced 45Ca2+ uptake at 1 uM incubated for 10 mins prior to 4alphaPDD-challenge measured after 2 to 5 mins by liquid scintillation counting analysis. It is filed as cell-based. Put shortly: as §4

For series [19], the target named is T1, Transient receptor potential cation channel subfamily V member 3 (Homo sapiens) (UniProt Q8NET8).
T1 sequence (whole entry): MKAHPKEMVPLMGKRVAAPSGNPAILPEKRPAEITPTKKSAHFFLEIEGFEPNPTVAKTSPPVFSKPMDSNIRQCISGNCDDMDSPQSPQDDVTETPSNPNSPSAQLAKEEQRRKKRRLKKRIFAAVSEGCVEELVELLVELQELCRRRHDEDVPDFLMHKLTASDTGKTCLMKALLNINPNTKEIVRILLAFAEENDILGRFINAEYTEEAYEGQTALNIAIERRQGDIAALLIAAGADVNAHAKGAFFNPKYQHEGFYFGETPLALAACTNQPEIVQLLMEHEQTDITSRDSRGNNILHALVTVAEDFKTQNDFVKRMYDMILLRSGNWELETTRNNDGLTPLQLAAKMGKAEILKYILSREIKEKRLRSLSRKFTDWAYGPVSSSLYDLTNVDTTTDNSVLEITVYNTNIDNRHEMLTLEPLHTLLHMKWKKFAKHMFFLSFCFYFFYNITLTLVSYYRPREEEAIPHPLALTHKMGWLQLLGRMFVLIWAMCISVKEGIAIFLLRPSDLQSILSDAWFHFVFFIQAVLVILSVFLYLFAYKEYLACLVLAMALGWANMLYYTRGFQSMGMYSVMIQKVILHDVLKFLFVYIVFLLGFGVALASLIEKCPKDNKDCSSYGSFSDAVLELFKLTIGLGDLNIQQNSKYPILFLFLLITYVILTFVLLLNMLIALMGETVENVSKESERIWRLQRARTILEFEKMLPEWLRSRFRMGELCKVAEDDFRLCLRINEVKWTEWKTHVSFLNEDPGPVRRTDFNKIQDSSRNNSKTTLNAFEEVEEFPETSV
The series can be described thus: Antagonist activity at human TRPV3 expressed in CHO cells assessed as inhibition of 2APB-induced 45Ca2+ uptake at 1 uM incubated for 10 mins prior to 2APB-challenge measured after 2 to 5 mins by liquid scintillation counting analysis. In kind it is cell-based. A digest of the protocol:
as §4

Series [20] has as its target Transient receptor potential cation channel subfamily V member 1 (Homo sapiens, UniProt Q8NER1). In words: Antagonist activity at human TRPV1 expressed in CHO cells assessed as inhibition of capsaicin-induced 45Ca2+ uptake incubated for 10 mins prior to capsaicin-challenge measured after 2 to 5 mins by liquid scintillation counting analysis. It is filed as cell-based. Put shortly: as §4

Series [21] has as its target Transient receptor potential cation channel subfamily M member 8 (Homo sapiens, UniProt Q7Z2W7). In words: Antagonist activity at human TRPM8 expressed in CHO cells assessed as inhibition of icilin-induced 45Ca2+ uptake incubated for 10 mins prior to icilin-challenge measured after 4 mins by liquid scintillation counting analysis. It is filed as cell-based. Put shortly: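 CHO cells stably expressing human TRPM8 in DMEM F-12 with 10% FBS and G418, seeded overnight. Assay buffer is DMEM F12 with 0.1% BSA and 1.8 mM CaCl2, run at 25 °C. Compound added 10 min before 45Ca2+ (5 µCi/mL final) and icilin. Wash after 4 min, lyse, count cpm. IC50 from six-point curves by nonlinear regression, at least two independent experiments.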

The test system of series [22] is Mus musculus. In words: Inhibition of icilin-induced wet dog shakes in C57/BL6 mouse at 30 mg/kg, po administered 30 mins prior to icilin-challenge measured for 30 mins. In kind it is functional. A digest of the protocol: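 Male C57/BL6 mice (20–30 g) acclimatized in a bell jar 10 min daily for 3 days. Icilin 30 mg/kg ip in 20% DMSO / 1% Tween 80. Compound given po 30 min before icilin, vehicle 0.5% MC. Wet dog shakes counted for 30 min after icilin. One-way ANOVA with Bonferroni test.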

Sequence of Transient receptor potential cation channel subfamily A member 1 (Homo sapiens) (O75762 whole entry): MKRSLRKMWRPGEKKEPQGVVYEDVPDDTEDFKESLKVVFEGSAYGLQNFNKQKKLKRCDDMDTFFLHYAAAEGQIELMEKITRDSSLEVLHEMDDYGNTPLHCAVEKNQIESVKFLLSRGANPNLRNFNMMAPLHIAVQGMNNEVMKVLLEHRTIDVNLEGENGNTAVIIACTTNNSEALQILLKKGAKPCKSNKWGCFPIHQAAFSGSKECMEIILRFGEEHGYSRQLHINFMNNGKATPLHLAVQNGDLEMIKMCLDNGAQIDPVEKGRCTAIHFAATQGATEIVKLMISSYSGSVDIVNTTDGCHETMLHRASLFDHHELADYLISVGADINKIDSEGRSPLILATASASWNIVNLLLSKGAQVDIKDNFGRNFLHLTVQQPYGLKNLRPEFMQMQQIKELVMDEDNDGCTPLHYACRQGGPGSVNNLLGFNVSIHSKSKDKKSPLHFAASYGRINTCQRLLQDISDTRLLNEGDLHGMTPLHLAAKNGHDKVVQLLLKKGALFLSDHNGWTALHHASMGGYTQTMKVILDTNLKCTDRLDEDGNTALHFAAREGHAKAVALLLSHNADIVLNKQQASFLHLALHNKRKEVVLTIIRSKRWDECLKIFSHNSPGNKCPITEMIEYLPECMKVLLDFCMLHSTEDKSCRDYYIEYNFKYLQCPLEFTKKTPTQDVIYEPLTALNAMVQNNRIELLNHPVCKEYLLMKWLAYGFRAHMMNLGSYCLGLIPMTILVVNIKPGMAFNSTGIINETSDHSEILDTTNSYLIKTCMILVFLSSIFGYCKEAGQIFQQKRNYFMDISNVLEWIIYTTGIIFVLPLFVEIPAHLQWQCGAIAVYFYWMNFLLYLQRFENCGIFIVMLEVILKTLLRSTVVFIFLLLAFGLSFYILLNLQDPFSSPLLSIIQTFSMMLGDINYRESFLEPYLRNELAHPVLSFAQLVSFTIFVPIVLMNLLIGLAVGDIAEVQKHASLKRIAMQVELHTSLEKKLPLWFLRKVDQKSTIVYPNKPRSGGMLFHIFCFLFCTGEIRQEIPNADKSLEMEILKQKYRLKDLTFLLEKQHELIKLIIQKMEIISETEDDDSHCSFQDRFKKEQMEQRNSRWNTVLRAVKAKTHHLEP
Sequence of Transient receptor potential cation channel subfamily V member 1 (Q8NER1 whole entry): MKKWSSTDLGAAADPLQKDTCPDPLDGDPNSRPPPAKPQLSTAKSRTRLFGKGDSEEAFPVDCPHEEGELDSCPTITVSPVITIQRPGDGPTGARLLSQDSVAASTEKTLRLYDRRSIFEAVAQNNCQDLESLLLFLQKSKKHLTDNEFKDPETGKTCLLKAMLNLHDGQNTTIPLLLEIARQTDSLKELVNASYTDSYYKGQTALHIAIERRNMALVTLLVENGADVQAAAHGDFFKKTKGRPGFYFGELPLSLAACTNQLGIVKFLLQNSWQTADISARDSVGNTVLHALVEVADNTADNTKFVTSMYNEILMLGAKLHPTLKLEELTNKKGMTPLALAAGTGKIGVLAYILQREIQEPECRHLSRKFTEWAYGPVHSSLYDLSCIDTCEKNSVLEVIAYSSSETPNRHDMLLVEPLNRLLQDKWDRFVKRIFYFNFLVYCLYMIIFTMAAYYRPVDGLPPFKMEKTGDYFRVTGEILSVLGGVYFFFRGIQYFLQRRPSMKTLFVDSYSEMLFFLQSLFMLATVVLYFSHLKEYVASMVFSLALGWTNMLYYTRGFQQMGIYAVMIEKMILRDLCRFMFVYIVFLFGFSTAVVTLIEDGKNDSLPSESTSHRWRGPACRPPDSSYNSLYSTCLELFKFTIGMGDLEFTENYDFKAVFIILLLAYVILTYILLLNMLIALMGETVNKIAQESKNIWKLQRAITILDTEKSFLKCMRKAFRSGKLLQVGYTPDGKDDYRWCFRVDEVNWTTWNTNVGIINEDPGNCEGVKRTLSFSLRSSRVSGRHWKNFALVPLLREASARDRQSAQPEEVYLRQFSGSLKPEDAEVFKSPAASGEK
Sequence of Transient receptor potential cation channel subfamily M member 8 (Homo sapiens, UniProt Q7Z2W7) (Q7Z2W7 whole entry): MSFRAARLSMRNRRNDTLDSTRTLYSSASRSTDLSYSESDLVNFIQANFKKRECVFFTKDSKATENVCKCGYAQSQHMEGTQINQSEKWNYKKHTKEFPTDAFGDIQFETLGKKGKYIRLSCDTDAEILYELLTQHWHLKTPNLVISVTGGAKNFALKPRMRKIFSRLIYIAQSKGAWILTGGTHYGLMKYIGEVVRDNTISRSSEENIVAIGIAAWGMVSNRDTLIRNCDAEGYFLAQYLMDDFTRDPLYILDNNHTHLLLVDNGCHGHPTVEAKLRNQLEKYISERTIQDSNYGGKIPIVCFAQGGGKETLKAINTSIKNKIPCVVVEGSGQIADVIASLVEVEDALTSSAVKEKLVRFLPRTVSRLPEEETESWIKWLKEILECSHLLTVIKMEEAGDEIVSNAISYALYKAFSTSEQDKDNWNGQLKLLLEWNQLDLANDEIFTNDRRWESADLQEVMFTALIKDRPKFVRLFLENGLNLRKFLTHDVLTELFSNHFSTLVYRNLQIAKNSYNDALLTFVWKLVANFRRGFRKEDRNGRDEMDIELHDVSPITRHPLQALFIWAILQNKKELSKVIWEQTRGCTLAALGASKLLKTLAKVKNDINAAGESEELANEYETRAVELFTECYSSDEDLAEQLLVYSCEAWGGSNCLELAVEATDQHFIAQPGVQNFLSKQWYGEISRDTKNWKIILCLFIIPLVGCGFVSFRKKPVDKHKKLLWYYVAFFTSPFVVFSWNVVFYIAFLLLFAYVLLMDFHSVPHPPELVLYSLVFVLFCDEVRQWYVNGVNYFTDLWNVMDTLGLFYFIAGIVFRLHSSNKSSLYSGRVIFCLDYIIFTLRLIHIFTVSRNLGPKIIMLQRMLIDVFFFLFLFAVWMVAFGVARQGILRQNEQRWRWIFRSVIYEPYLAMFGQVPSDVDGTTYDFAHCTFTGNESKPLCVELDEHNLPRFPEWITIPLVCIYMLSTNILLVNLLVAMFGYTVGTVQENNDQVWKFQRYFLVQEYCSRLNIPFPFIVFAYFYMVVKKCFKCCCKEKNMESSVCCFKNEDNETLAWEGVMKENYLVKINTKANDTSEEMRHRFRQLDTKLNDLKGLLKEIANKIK
Sequence of Transient receptor potential cation channel subfamily V member 4 (Homo sapiens) (Q9HBA0 whole entry): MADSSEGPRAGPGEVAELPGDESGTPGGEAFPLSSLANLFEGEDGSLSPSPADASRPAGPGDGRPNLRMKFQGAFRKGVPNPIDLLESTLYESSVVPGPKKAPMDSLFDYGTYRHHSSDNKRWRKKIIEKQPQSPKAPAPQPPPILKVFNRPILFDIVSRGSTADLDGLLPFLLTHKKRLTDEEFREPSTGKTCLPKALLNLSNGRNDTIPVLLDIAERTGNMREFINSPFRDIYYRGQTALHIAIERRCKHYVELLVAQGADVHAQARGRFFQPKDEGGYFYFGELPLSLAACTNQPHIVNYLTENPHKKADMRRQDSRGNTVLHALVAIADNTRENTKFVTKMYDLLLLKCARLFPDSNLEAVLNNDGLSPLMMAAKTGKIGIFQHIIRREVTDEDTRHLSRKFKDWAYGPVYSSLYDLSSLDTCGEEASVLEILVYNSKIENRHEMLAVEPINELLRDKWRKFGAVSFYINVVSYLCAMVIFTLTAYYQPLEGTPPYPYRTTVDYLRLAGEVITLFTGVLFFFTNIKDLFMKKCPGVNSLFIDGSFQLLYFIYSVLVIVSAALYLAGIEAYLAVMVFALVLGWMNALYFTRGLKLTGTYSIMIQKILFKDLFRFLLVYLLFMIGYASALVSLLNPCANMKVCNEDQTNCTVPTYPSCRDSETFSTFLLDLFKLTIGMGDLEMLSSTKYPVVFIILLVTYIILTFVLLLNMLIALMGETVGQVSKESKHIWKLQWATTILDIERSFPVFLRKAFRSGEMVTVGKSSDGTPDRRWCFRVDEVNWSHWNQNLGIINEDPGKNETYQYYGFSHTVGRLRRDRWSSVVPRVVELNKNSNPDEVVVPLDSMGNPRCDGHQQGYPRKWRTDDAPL

One may read the Tmax as the time at which the peak concentration occurs. For orientation: inhibition means how much of the control response was suppressed. For orientation: IC50 means the point on the concentration scale where inhibition reaches its midpoint. For orientation: Cmax means the maximum level reached in the sampled fluid or tissue. As for `O=C(Nc1ccc(OC(F)(F)F)cc1)N1CCC2(CC1)C[C@@H](O)c1cccc(Cl)c1O2`, the Drug uptake entry in series [1] is “Active”. In series [2], the Tmax is 1 h. The Efficacy in series [3] is listed as 100%; in series [5], 65%; in series [6] it was 74%; in series [7], 66%; in [8] it was 39%; in series [22] it was 72%. For the same compound, the inhibition result was “Dose-dependent effect” in [4], 23.5% in [17], 38.8% in series [18] and 27.7% in series [19]. In addition, the IC50 in [9] is 16.5 nM; in series [20] it was greater than 1000 nM; in series [21], 8.9 nM. In series [10], this compound had an AUCt of 4980 ng·h/mL. Also, in [11], the Cmax came to 1090 ng/mL. Also, the remaining at 1 h, 1 µM turned out to be 67% in series [12]; 72% in [13]; 42% in series [14]; 79% in [15]; 81% in series [16].
